From ChEMBL document CHEMBL3351391, “Bioactive dihydronaphthoquinone derivatives from Fusarium solani” (J Nat Prod, 2014)
pIC50: −log10 of the molar value. Activity calls are given as the source filed them. The rule behind the calls is not given here.

What was measured:
HeLa [1] = assay: Cytotoxicity against human HeLa cells after 48 hrs by WST8 assay; assay type: functional, cell-based
Method in brief: (§1)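 WST-8 viability after 48 h exposure to a concentration series. Plating was 1 × 10^4 or 5 × 10^3 cells per well. HeLa and HuH-7 were grown in DMEM and HCT116 in RPMI 1640, each with 10% FBS. HUVEC were grown in endothelial cell growth medium. Kit reagent was added for 30–180 min at 37 °C, then absorbance was read at 450 nm. Doxorubicin was the positive control.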

[2] = Cytotoxicity against human HuH7 cells after 48 hrs by WST8 assay; assay type: functional, cell-based; settings: Huh-7, 48 h; method in brief: as §1
[3] = Cytotoxicity against human HCT116 cells after 48 hrs by WST8 assay; assay type: functional, cell-based; settings: HCT-116, 48 h; method in brief: as §1
HUVEC = assay: Cytotoxicity against HUVEC cells after 48 hrs by WST8 assay; assay type: functional, cell-based; settings: Homo sapiens; method in brief: as §1
HeLa [4] = assay: Cytotoxicity against human HeLa cells assessed as reduction in cell viability in presence of 10 mM NAC after 48 hrs by WST8 assay; assay type: functional, cell-based
Method in brief: (§2)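 HeLa cells were exposed to 0–30 μM agent for 48 h, with or without 10 mM N-acetylcysteine as ROS scavenger. Viability was then read by WST-8 (tetrazolium reduction, absorbance 450 nm). Data are mean ± SD, n = 3.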

HeLa [5] = assay: Induction of ROS generation in human HeLa cells at 1 uM after 3 hrs by CM-H2DCFDA dye based assay; assay type: functional, cell-based
Method in brief: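 HeLa cells were treated with agent over 0–10 μM; the methods give 1 h and the figure legend gives 3 h. Cells were then loaded with 10 μM CM-H2DCFDA for 20 min at 37 °C and washed. DCF fluorescence was read on a plate reader at ex 490/em 535 nm, n = 3.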

HeLa [6] = assay: Cytotoxicity against human HeLa cells assessed as reduction in cell viability at 10 to 30 uM in presence of 10 mM NAC after 48 hrs by WST8 assay; assay type: functional, cell-based; method in brief: as §2
HeLa [7] = assay: Induction of apoptosis in human HeLa cells assessed as DNA fragmentation at 4 uM after 48 hrs by TUNEL assay; assay type: functional, cell-based
Method in brief: (§3)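 HeLa cells were plated at 2.5 × 10^4 per chamber-slide well and exposed for 48 h at 37 °C. Doses were 4.0 μM test agent or 0.2 μM doxorubicin (positive control). DNA fragmentation was detected by TUNEL (ApopTag Red) under fluorescence microscopy. Apoptotic cells were counted among ≥200 cells per condition, as mean ± SD of three independent experiments.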

HeLa [8] = assay: Induction of cell death in human HeLa cells at 10 uM after 1 hr
HeLa [9] = assay: Induction of ROS generation in human HeLa cells at 10 to 60 uM after 3 hrs by CM-H2DCFDA dye based assay; assay type: functional, cell-based
HeLa [10] = assay: Induction of apoptosis in human HeLa cells assessed as DNA fragmentation at 0.2 uM after 48 hrs by TUNEL assay; assay type: functional, cell-based; method in brief: as §3

Compound	pIC50 (HeLa [1])	pIC50 [2]	pIC50 [3]	pIC50 (HUVEC)	Activity (HeLa [4])	Activity (HeLa [5])	Activity (HeLa [6])	Activity (HeLa [7])	Activity (HeLa [8])	Activity (HeLa [9])	Activity (HeLa [10])
COc1cc(O)c2c(c1O)[C@H](O)[C@@H]1C[C@](C)(O)OC[C@@H]1C2=O	< 4.52	4.57	< 4.52	4.88							
CC/C(=C(\c1ccccc1)c1ccc(OCCN(C)C)cc1)c1ccccc1					Active						
COC1=CC(=O)c2c(O)c(C)c(CC(C)=O)c(O)c2C1=O [JAVANICIN]	5.05	5.17	5.26	5.64							
CC(=O)Cc1c(C)c(O)c2c(c1O)C(=O)CCC2O (stereo unspecified)	< 4.52	< 4.52	< 4.52	5.24							
CC(=O)Cc1c(C)c(O)c2c(c1O)C(=O)CCC2=O	5.40	5.72	5.96	5.74		Active	inactive	Active	Active		
CC1=CC(=O)c2ccccc2C1=O										Active	
COc1cc(O)c2c(c1O)C(=O)[C@@H](CC(C)=O)[C@H](C)C2=O	5.10	4.97	4.81	5.11							
COc1cccc2c1C(=O)c1c(O)c3c(c(O)c1C2=O)C[C@@](O)(C(=O)CO)C[C@@H]3O[C@H]1C[C@H](N)[C@H](O)[C@H](C)O1 [DOXORUBICIN]	6.66	6.66	6.60	6.40							Active
